Measured values from different studies.
Target: Casein kinase I isoform gamma-2 (CSNK1G2, Homo sapiens, UniProt P78368)

C#Cc1cccc(Nc2ncnc3cc(OCCOC)c(OCCOC)cc23)c1 — remaining signal (cell-free assay; 0.5 µM): 98.3%
NS(=O)(=O)c1cc(NC(=O)C2(c3ccccc3Cl)CC2)ccc1Oc1cccc(Cl)c1 — remaining binding (cell-free assay; competition with immobilised ligand; 1 µM): 82%
Cc1ccc(C(=O)Nc2ccc(CN3CCN(C)CC3)c(C(F)(F)F)c2)cc1C#Cc1cnc2cccnn12 — remaining activity (enzyme activity; inhibitor; 23.5 nM): 96%
Cc1cnc(NC2CCOCC2)nc1-n1cnc(C(=O)NC(CN)c2cc(F)cc(Cl)c2)c1 (stereo not shown) — remaining activity (enzyme activity; inhibitor; radiometric; 1 µM): 53%
CCc1ccccc1C(=O)Nc1n[nH]c2c(C)c(F)c(C3C(C#N)=C(C)N(C)C(C)=C3C#N)cc12 — remaining binding (cell-free assay; competition with immobilised ligand; 1 µM): 97%
COc1cc(Nc2cnc(C#N)c(O[C@H](C)CN(C)C)n2)ncc1-c1cnn(C)c1 — remaining activity (enzyme activity; inhibitor; radiometric; 1 µM): 101%
COc1ccc2c(O[C@@H]3C[C@H]4C(=O)N[C@]5(C(=O)O)CC5/C=C\CCCCC[C@H](NC(=O)OC5CCCC5)C(=O)N4C3)cc(-c3csc(NC(=O)C(C)C)n3)nc2c1C (stereo partly shown) — remaining binding (cell-free assay; competition with immobilised ligand; 1 µM): 90%
COc1cc2ncnc(Nc3ccc(F)c(Cl)c3)c2cc1OCCCN1CCOCC1 — remaining signal (cell-free assay; 0.5 µM): 98.1%
COc1ccc2cc(OCC3(C(=O)O)CN(C(=O)c4ccc(F)cc4)C3)ccc2c1 — remaining binding (cell-free assay; competition with immobilised ligand; 1 µM): 100%
CC(C)(O)[C@H]1CC[C@H](Nc2ccc3ncc(-c4cccc(C(F)(F)F)c4)n3n2)CC1 — remaining activity (enzyme activity; inhibitor; 1 µM): 96.1%
O=C1NC(=O)c2cc(Nc3ccc(F)cc3)c(Nc3ccc(F)cc3)cc21 — remaining signal (cell-free assay; 0.5 µM): 97.5%
Nc1ncnc2occ(-c3ccc(NC(=O)Nc4cc(C(F)(F)F)ccc4F)cc3)c12 — remaining signal (cell-free assay; inhibitor; 20 µM): 6.8%
CCCOc1ccc([C@@H]2[C@@H](C(=O)O)[C@H](c3ccc4c(c3)OCO4)CN2CC(=O)Nc2c(CC)cccc2CC)cc1 — remaining binding (cell-free assay; competition with immobilised ligand; 1 µM): 96%
CNC(=O)c1cc(Oc2ccc(NC(=O)Nc3ccc(Cl)c(C(F)(F)F)c3)cc2)ccn1 — inhibition (enzyme activity; inhibitor; 10 µM): -4%
Cc1cc(NC(=O)c2cccc3cc(-c4cccc5[nH]nc(N)c45)ccc23)ccc1F — activity vs control (enzyme activity; inhibitor; 0.1 µM): 102%
CS(=O)(=O)Nc1cccc(-c2csc(NC(=O)CSc3nc4nccnc4c(=O)n3CCc3ccccc3)n2)c1 — inhibition (enzyme activity; inhibitor; 10 µM): 8%
CC(C)(C)c1nc2c(s1)c1nc(N)ncc1c1ccc(NS(=O)(=O)c3c(F)cccc3F)c(F)c12 — remaining activity (enzyme activity; inhibitor; radiometric; 1 µM): 104%
NS(=O)(=O)c1cc(NC(=O)Cc2ccccc2)ccc1Oc1cccc(Cl)c1 — remaining binding (cell-free assay; competition with immobilised ligand; 1 µM): 100%
O=C(Nc1cnn(-c2csc(C(=O)NC3COC3)c2)c1)Nc1ccccc1Cl — remaining activity (enzyme activity; inhibitor; 5 µM): 98.5%
C[C@@H]1CN(c2cc(-c3n[nH]c4ccc(OC5(C)CC5)cc34)ncn2)C[C@H](C)O1 — remaining binding (cell-free assay; competition with immobilised ligand; 0.1 µM): 100%
C[C@@H]1CCN(C(=O)CC#N)C[C@@H]1N(C)c1ncnc2[nH]ccc12 — remaining signal (cell-free assay; inhibitor; 0.5 µM): 95.4%
COc1cc2ncnc(Nc3ccc(Oc4ccccc4)c(C)c3C)c2cc1OC — inhibition (enzyme activity; inhibitor; 1 µM): 1%
